Measured values gathered from unrelated publications.
Compare with care: the assays were run in different laboratories.
Organism: Staphylococcus aureus
Read-out: microbial growth

COc1ccc(-c2nc3ccc(C)cc3[nH]2)cc1OC  MIC (broth dilution; ATCC43300 MRSA; drug-resistant strain): 256 µg/mL
COC(=O)c1cc(-c2cccc(NC(=S)NC3CCCCC3)c2)on1  MIC (broth dilution; ATCC29213): > 64 µg/mL
Cc1ccc2[nH]c3c(c2c1)CCCC3NCCc1ccc(Br)cc1 (centres unmarked)  MIC (broth dilution; VISA): 4 µg/mL
COC(=O)c1cc(-c2cccc(NC(=O)Nc3ccc(Cl)c(Cl)c3)c2)on1  MIC (broth dilution; ATCC29213): > 64 µg/mL
C=CCn1c(-c2ccc([N+](=O)[O-])cc2)nc2ccc(C)cc21  MIC (broth dilution; ATCC43300 MRSA; drug-resistant strain): 64 µg/mL
CC(=O)Nc1c2sscc-2[nH]c1=O  MIC (BAA1556 MRSA; drug-resistant strain): 5 µM
CCCCCCCCCCCCCCCC(=O)N(C)[C@H](CO)C(=O)N[C@H](C)C(=O)NCC(=O)N(C)[C@@H]1C(=O)N[C@@H](C)C(=O)N[C@H](C(=O)O)Cc2ccc(O)c(c2)-c2cc1ccc2O  MIC (MRSA): 25 µg/mL
CCN1CCN(C(=O)Cc2ccc(Nc3ncc(F)c(Nc4ccc(C(=O)Nc5ccccc5Cl)cc4)n3)cc2)CC1  MIC (NCTC8325): > 30 µM
C=CCn1c(-c2ccc(Cl)cc2)nc2ccccc21  MIC (broth dilution; ATCC43300 MRSA; drug-resistant strain): 128 µg/mL
CCCCCC/C=C\CCCCCCCCCC(=O)CP(=O)(O)O  MIC (ATCC33591 MRSA; drug-resistant strain): 100 µg/mL
CC(C)C[C@H](NC(=O)[C@@H](NC(=O)N[C@H](C(=O)O)C(C)C)[C@@H]1CCNC(=N)N1)C(=O)NCCCN[C@H](C(=O)O)[C@H](O[C@@H]1O[C@H](CN)[C@@H](O)[C@H]1O)[C@H]1O[C@@H](n2ccc(=O)[nH]c2=O)[C@H](O)[C@@H]1O  MIC (NEWMAN): > 80 µg/mL
COC(=O)c1cc(Oc2ccc(NC(=O)Nc3ccc(Cl)c(C(F)(F)F)c3)cc2)ccn1  MIC (NCTC8325): 3 µM
C=CCn1c(-c2ccc(Cl)c(Cl)c2)nc2ccccc21  MIC (broth dilution; ATCC43300 MRSA; drug-resistant strain): 64 µg/mL
COC(=O)c1cc(-c2cccc(NC(=O)Nc3cccc(C#N)c3)c2)on1  MIC (broth dilution; ATCC29213): > 64 µg/mL
C[C@@H](O)[C@H]1C(=O)N2C(C(=O)O)=C(S[C@@H]3CN[C@H](C(=O)N(C)C)C3)[C@H](C)[C@H]12  MIC (USA300): 1 µg/mL
COc1cccc(OC)c1C(=O)N[C@@H]1C(=O)N2[C@@H]1SC(C)(C)[C@@H]2C(=O)O  MIC (ATCCBAA41; drug-resistant strain, clinical isolate): > 64 µg/mL
COc1ccc(-c2nc3ccc(C)cc3[nH]2)cc1O  MIC (broth dilution; ATCC43300 MRSA; drug-resistant strain): 128 µg/mL
COC(=O)c1cc(-c2cccc(NC(=S)Nc3cccc(Cl)c3)c2)on1  MIC (broth dilution; ATCC29213): > 64 µg/mL
O=[N+]([O-])c1ccc(-c2nc3cccc(O)c3[nH]2)o1  MIC (broth dilution; ATCC700699 MRSA; drug-resistant strain): 2 µg/mL
c1ccc2[nH]c(-c3ccc4c(c3)OCO4)nc2c1  MIC (broth dilution; ATCC43300 MRSA; drug-resistant strain): 256 µg/mL
